Data on 4 compounds can be found in PMC10586019 (ACS Omega, 2023).

Values after ≈ are worked out from the molar mass of the structure shown. Values joined by “and” are separate entries in the source; they are usually repeats but may differ in a detail not shown here. Equal entries are not always repeated. Where a SMILES comes first, the peptide text is derived from it. Where no end group is shown, it is not given here. [ ]: non-standard residue; d: D form. Orn = NCCC[C@H](N)C(=O)O; Ahx = NCCCCCC(=O)O

Series [1] is described as follows: MTT cytotoxicity, Vero control cells. The series is classed as cell-based. As to conditions: Caco-2. Summed up:
(§1)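 Cells are grown in RPMI-1640 with 10% FBS, seeded at 1 × 10^4 per well, and synchronized for 24 h. Medium is replaced with peptide (0–200 μg/mL) in the same medium for 2 h at 37 °C. MTT (5 mg/mL solution) is added for 4 h at 37 °C, and formazan is dissolved in DMSO for 30 min at 37 °C. Absorbance is read at 570 nm.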

Series [2] has as its system Vero cells. Kind of series: MTT cytotoxicity, Vero control cells. It counts as cell-based. Particulars: for CC50 Vero: MTT, peptide 0-200 μg/mL, 2 h, 37 °C, n = 3; for Selectivity Index Vero/HT-29: SI = CC50/IC50. The method in brief:
as §1

Series [3] concerns erythrocytes. Kind of series: Hemolytic activity. The series is classed as cell-based, human. As to conditions: SI = hemolysis10%/IC50. The method in brief: (§2)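 Erythrocytes from healthy O+ donors (EDTA blood) are spun at 500 rpm and washed 3× in 0.9% saline. Peptide (final 200 to 6.2 μg mL−1) is mixed 1:1 with 2% hematocrit suspension for 2 h at 37 °C, then spun 2500 rpm for 5 min. Supernatant A450 is read. Positive controls are distilled water and Tween 20; the negative is 0.9% saline. The readout is the concentration causing 10% hemolysis.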

Series [4] is described as follows: Hemolytic activity. As to conditions: Caco-2. The series is classed as cell-based, human. Summed up:
as §2

Series [5] relates to human fibroblasts. As to the kind of experiment: MTT cytotoxicity, fibroblasts control cells. The series is classed as cell-based. As to conditions: for CC50 fibroblasts: MTT, peptide 0-200 μg/mL, 2 h, 37 °C, n = 3; for Selectivity Index fibroblasts/HT-29: SI = CC50/IC50.
Series [6] has as its system Caco-2. Kind of series: MTT viability test, Caco-2 colon cancer cells. It counts as cell-based. Particulars: Caco-2, MTT. In general terms: Tetrazolium assays rely on reduction of a dye to a coloured formazan, in cell work by metabolically active cells.
Series [7] in a line: MTT cytotoxicity, HEK-293 control cells. It counts as cell-based. As to conditions: Caco-2. Summed up: as §1
The test system of series [8] is HEK-293. Kind of series: MTT cytotoxicity, HEK-293 control cells. It counts as cell-based. As to conditions: for CC50 HEK-293: MTT, peptide 0-200 μg/mL, 2 h, 37 °C, n = 3; for Selectivity Index HEK-293/HT-29: SI = CC50/IC50. Summed up:
as §1

Series [9] concerns Du-145. As to the kind of experiment: MTT viability test, Du-145 prostate cancer cells. Particulars: for IC50 Du-145: peptide 0-200 μg/mL during 2 h, mean ± SE n = 3; for IC50: read-out: IC50 Du-145, peptide 0-200 μg/mL during 2 h, mean ± SE n = 3. It counts as cell-based. Summed up: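 Du-145 cells are seeded at 1 × 10^4 per well and synchronized for 24 h. They are exposed to peptide (0–200 μg/mL) in medium for 2 h at 37 °C. MTT (5 mg/mL solution) is added for 4 h at 37 °C, DMSO solubilization runs 30 min at 37 °C, and A570 is read. Data are mean ± SE, n = 3.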

Series [10] concerns Galleria mellonella. Kind of series: Galleria mellonella toxicity test. It counts as in vivo. Particulars: 20-100 mg/Kg, 10 days, Kaplan-Meyer, n = 2.
The nature of series [11]: MTT cytotoxicity, fibroblasts control cells. The series is classed as cell-based, human. Particulars: Caco-2.
Series [12] has as its system Galleria mellonella. As to conditions: at 33 mg/kg; cited from earlier work.

`N=C(N)NCCC[C@H](NC(=O)[C@H](Cc1c[nH]c2ccccc12)NC(=O)[C@H](CCC(N)=O)NC(=O)[C@H](Cc1c[nH]c2ccccc12)NC(=O)[C@H](CCCNC(=N)N)NC(=O)[C@H](Cc1c[nH]c2ccccc12)NC(=O)[C@H](CCC(N)=O)NC(=O)[C@H](Cc1c[nH]c2ccccc12)NC(=O)[C@H](CCCNC(=N)N)NC(=O)CCCCCN)C(N)=O` [Ahx-[Pal]] (H-[Ahx]RWQWRWQWR-NH2): the selectivity ratio in series [1] stood at 1. In addition, in [2], the “CC50 Vero” value is 40 μM and 64 μg/mL; the “Selectivity Index Vero/HT-29” value turned out to be 0.3. Moreover, in [3], the “Selectivity Index erythrocytes/HT-29” value was greater than 1.1. Also, the selectivity ratio in series [4] is greater than 3.1. Also, in [5], the CC50 fibroblasts was 98 μM and 157 μg/mL; the “Selectivity Index fibroblasts/HT-29” value stood at 0.8. Also, the “decrease of IC50 in Caco-2 cells compared to the parent peptide RWQWRWQWR” value in series [6] is “approx. 50%”. Besides, in series [7], the selectivity ratio was 2.2. Moreover, in [8], the “CC50 HEK-293” value is 86 μM and 132 μg/mL; the “Selectivity Index HEK-293/HT-29” value turned out to be 0.7.
As for `N=C(N)NCCC[C@H](NC(=O)[C@H](Cc1c[nH]c2ccccc12)NC(=O)[C@H](CCC(N)=O)NC(=O)[C@H](Cc1c[nH]c2ccccc12)NC(=O)[C@@H](N)CCCNC(=N)N)C(=O)N[C@@H](Cc1c[nH]c2ccccc12)C(=O)N[C@@H](CCC(N)=O)C(=O)N[C@@H](Cc1c[nH]c2ccccc12)C(=O)N[C@@H](CCCN)C(N)=O` [^9[Orn] [Pal]] (H-RWQWRWQW[Orn]-NH2), in series [9], the “IC50 Du-145” value stood at 89 µg/mL (≈ 61.6 µM) and the IC50 was 62 µM. Also, the selectivity ratio in [1] came out at 1.2. For the same compound, in series [2], the “CC50 Vero” value was 46 μM and 67 μg/mL; the “Selectivity Index Vero/HT-29” value is listed as 0.4. Also, the “toxicity” value in series [10] is recorded as “did not show any significant toxicity”. The “Selectivity Index erythrocytes/HT-29” value in [3] is given as greater than 1.3. Further, in series [4], the selectivity ratio is greater than 3.4. In series [5], the CC50 fibroblasts is 55 μM and 79 μg/mL; the “Selectivity Index fibroblasts/HT-29” value is on record as 0.5. The selectivity ratio in series [11] worked out at 1.4. Moreover, in [6], the “decrease of IC50 in Caco-2 cells compared to the parent peptide RWQWRWQWR” value is given as “approx. 50%” and the “fold increase in potency against Caco-2 versus parent peptide” value worked out at 2 fold. Further, the selectivity ratio in [7] worked out at 1.3. Besides, in series [8], the “CC50 HEK-293” value is 51 μM and 74 μg/mL; the “Selectivity Index HEK-293/HT-29” value came to 0.5.
As for `N.N.[Cl][Pt][Cl]` [cisplatin], in series [12], the “mortality in Galleria (previous study)” value is recorded as 60%.
Consider RWQWRWQWR-NH2 [[Pal]], for which, in series [9], the “IC50 Du-145” value worked out at 60 µg/mL and the IC50 came to 40 µM. The selectivity ratio in [1] was found to be 0.2. For the same compound, the “CC50 Vero” value in series [2] was 21 μM and 31 μg/mL. In [3], the “Selectivity Index erythrocytes/HT-29” value stood at 1.3. Also, the selectivity ratio in series [4] stood at 1.6. In addition, the CC50 fibroblasts in series [5] is > 134 μM and > 200 μg/mL. Besides, in series [7], the selectivity ratio worked out at 0.8. For the same compound, in [8], the “CC50 HEK-293” value was 68 μM and 101 μg/mL; the “Selectivity Index HEK-293/HT-29” value turned out to be 0.7.
